Calls of active or inactive are those of the source. The calls are words filed in the database; no cut-off is given here.
What was measured:
[1] = target: T1, Protein cereblon/E3 ubiquitin-protein ligase ZFP91 (Homo sapiens, UniProt Q96SW2+Q96JP5); assay: Protac activity at CRBN/ZFP91 in human BxPC-3 cells assessed as induction of ZF91 degradation incubated for 24 hrs by western blot analysis; format: cell-based
Outline: (§1)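 BxPC-3 cells treated for 4, 16 or 24 h across a concentration series. ZFP91 immunoblotted against GAPDH; bands quantified by densitometry, DC50 calculated from dose-response curves of the densitometry.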

MIA PaCa-2 [2] = assay: Antiproliferative activity against human MIA PaCa-2 cells assessed as reduction in cell viability incubated for 3 days by MTT assay; format: functional, cell-based; settings: MIA PaCa-2, 72 h
Outline: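 MTT assay. Cells were seeded at 3000–6000/well and incubated overnight, then exposed to compound or DMSO vehicle for 3 days in RPMI-1640 or DMEM with 10% FBS at 37 °C, 5% CO2. MTT (3 mg/ml) was added for 3 h at 37 °C, formazan was dissolved in DMSO and absorbance read at 570 nm. IC50 from three independent experiments, mean ± SD.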

[3] = target: Protein cereblon/Signal transducer and activator of transcription 3 (Homo sapiens, UniProt P40763+Q96SW2); assay: Protac activity at CRBN/STAT3 in human BxPC-3 cells assessed as decrease in STAT3 expression level at 5 uM after 16 hrs by western blot analysis; format: cell-based
Outline: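 BxPC-3 cells seeded at 500 × 10^3 per well in 6-well plates, treated 16 h. Sonication lysis at 4 °C in Tris/NaCl/Triton/SDS buffer pH 7.4 with protease and phosphatase inhibitors, BCA protein assay, SDS-PAGE, PVDF transfer. Probed for STAT3, pSTAT3 and NQO1 with GAPDH loading control; fluorescent secondary detection.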

MIA PaCa-2 [4] = assay: Effect on NQO1 expression in human MIA PaCa-2 cells at […] to 1 uM incubated for 16 hrs by western blot analysis; format: functional, cell-based; settings: dose 0.5-1 µM
Outline: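 Cells were seeded in 6-well plates (BxPC-3 500 × 10^3, MIA PaCa-2 200 × 10^3 cells/well) and exposed to compound for 16 h. Lysis was at 4 °C by sonication in Tris/NaCl/Triton/SDS buffer, pH 7.4, with protease and phosphatase inhibitors. Lysates were run on SDS-PAGE, transferred to PVDF and probed for STAT3, pSTAT3 and NQO1 with GAPDH as loading control. Immunoblots were imaged on an Odyssey system.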

[5] = target: T1, Protein cereblon/E3 ubiquitin-protein ligase ZFP91; assay: Protac activity at CRBN/ZFP91 in human BxPC-3 cells assessed as induction of ZF91 degradation at 1 uM incubated for 16 hrs by western blot analysis; format: cell-based; outline: as §1
Target sequence in this assay (Q96JP5 2-570 partner limits assumed): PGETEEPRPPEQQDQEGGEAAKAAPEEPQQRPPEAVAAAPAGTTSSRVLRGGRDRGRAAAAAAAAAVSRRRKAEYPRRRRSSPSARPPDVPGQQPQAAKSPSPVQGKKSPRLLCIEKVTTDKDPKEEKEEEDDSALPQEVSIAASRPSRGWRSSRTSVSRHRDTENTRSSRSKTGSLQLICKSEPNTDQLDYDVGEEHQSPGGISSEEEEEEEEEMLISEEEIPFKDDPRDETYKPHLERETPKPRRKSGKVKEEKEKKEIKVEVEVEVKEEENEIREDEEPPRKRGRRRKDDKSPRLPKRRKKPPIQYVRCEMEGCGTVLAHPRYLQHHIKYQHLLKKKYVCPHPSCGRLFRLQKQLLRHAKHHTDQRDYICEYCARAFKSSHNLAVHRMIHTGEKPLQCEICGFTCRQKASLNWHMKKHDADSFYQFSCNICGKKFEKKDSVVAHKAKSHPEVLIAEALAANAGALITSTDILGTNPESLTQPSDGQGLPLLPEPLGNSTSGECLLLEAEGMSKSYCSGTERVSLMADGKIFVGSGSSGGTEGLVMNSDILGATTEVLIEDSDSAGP
Target sequence in this assay (Q96SW2 whole entry): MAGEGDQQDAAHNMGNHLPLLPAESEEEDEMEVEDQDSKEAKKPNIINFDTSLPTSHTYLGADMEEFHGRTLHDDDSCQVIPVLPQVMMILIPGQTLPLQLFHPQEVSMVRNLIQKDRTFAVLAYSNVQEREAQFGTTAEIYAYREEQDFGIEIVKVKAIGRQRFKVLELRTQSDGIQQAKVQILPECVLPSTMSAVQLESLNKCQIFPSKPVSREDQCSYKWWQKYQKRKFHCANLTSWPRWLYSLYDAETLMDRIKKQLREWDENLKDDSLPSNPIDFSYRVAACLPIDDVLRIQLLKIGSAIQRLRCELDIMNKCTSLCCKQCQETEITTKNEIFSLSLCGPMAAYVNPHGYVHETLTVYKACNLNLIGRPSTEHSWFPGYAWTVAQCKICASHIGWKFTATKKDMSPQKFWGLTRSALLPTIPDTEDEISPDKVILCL

[6] = target: T1, Protein cereblon/E3 ubiquitin-protein ligase ZFP91; assay: Protac activity at CRBN/ZFP91 in human BxPC-3 cells assessed as induction of ZF91 degradation incubated for 4 hrs by western blot analysis; format: cell-based; outline: as §1
Target sequence in this assay (Q96JP5 2-570 partner limits assumed): as the sequence (Q96JP5 2-570 partner limits assumed) above
Target sequence in this assay (Q96SW2 whole entry): as the sequence (Q96SW2 whole entry) above

[7] = target: Protein cereblon/Serine/threonine-protein kinase PLK1 (Homo sapiens) (UniProt P53350+Q96SW2); assay: Protac activity at CRBN/PLK1 in human BxPC-3 cells assessed as PKL1 degradation incubated for 16 hrs by proteomic analysis; format: cell-based
Outline: (§2)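 TMT 10plex proteomics. […] Samples (75 μg) were reduced with DTT, alkylated with 2-chloroacetamide, acetone-precipitated, trypsin-digested overnight at 37 °C and TMT-labeled for LC-MS/MS relative quantitation.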

[8] = target: Protein cereblon/Dynein light chain Tctex-type 1 (Homo sapiens) (UniProt Q96SW2+P63172); assay: Protac activity at CRBN/DYNLT1 in human BxPC-3 cells assessed as DYNLT1 degradation incubated for 16 hrs by proteomic analysis; format: cell-based; outline: as §2
[9] = target: Protein cereblon/Epithelial discoidin domain-containing receptor 1 (Homo sapiens) (UniProt Q08345+Q96SW2); assay: Protac activity at CRBN/DDR1 in human BxPC-3 cells assessed as DDR1 degradation incubated for 16 hrs by proteomic analysis; format: cell-based; outline: as §2
[10] = target: Protein cereblon/Desmoplakin (Homo sapiens) (UniProt Q96SW2+P15924); assay: Protac activity at CRBN/DSP in human BxPC-3 cells assessed as DSP degradation incubated for 16 hrs by proteomic analysis; format: cell-based; outline: as §2
[11] = target: Protein cereblon/Ubiquitin-conjugating enzyme E2 T (Homo sapiens) (UniProt Q96SW2+Q9NPD8); assay: Protac activity at CRBN/UBE2T in human BxPC-3 cells assessed as UBE2T degradation incubated for 16 hrs by proteomic analysis; format: cell-based
Outline: (§3)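 BxPC-3 cells exposed 16 h in triplicate (control, PROTAC) or duplicate (other arms); lysed in RIPA at 4 °C, 75 μg protein per sample. Reduced with DTT (1 h, 55 °C), alkylated with 2-chloroacetamide, acetone-precipitated, trypsin-digested overnight at 37 °C, TMT 10plex labelled, relative quantitation by LC-tandem MS.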

[12] = target: Protein cereblon/Carbohydrate sulfotransferase 14 (Homo sapiens) (UniProt Q96SW2+Q8NCH0); assay: Protac activity at CRBN/CHST14 in human BxPC-3 cells assessed as CHST14 degradation incubated for 16 hrs by proteomic analysis; format: cell-based; outline: as §2
[13] = target: Protein cereblon/Nectin-1 (Homo sapiens) (UniProt Q96SW2+Q15223); assay: Protac activity at CRBN/Nectin-1 in human BxPC-3 cells assessed as Nectin-1 degradation incubated for 16 hrs by proteomic analysis; format: cell-based; outline: as §2
[14] = target: Protein cereblon/E3 SUMO-protein ligase NSE2 (Homo sapiens) (UniProt Q96SW2+Q96MF7); assay: Protac activity at CRBN/NSMCE2 in human BxPC-3 cells assessed as NSMCE2 degradation incubated for 16 hrs by proteomic analysis; format: cell-based; outline: as §2
[15] = target: Protein cereblon/Small EDRK-rich factor 2 (Homo sapiens) (UniProt Q96SW2+P84101); assay: Protac activity at CRBN/SERF2 in human BxPC-3 cells assessed as SERF2 degradation incubated for 16 hrs by proteomic analysis; format: cell-based; outline: as §2
[16] = target: Protein cereblon/Histone-lysine N-methyltransferase PRDM16 (Homo sapiens) (UniProt Q96SW2+Q9HAZ2); assay: Protac activity at CRBN/PRDM16 in human BxPC-3 cells assessed as PRDM16 degradation incubated for 16 hrs by proteomic analysis; format: cell-based; outline: as §2
[17] = Upregulation of SYNC protein levels in human BxPC-3 cells incubated for 16 hrs by proteomic analysis; format: functional; outline: as §3
[18] = Upregulation of HMGCR protein levels in human BxPC-3 cells incubated for 16 hrs by proteomic analysis; format: functional; outline: as §3
[19] = Upregulation of ECM1 protein levels in human BxPC-3 cells incubated for 16 hrs by proteomic analysis; format: functional; outline: as §3
[20] = Upregulation of BACH1 protein levels in human BxPC-3 cells incubated for 16 hrs by proteomic analysis; format: functional; outline: as §3
BXPC-3 [21] = assay: Antiproliferative activity against human BxPC-3 cells harboring ZFP91siRNA assessed as reduction in cell viability incubated for 48 hrs by MTT assay; format: functional, cell-based; settings: BXPC-3, 48 h
Outline: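 BxPC-3 cells were transfected with ZFP91 siRNA or scrambled control siRNA using Lipofectamine RNAiMAX in Opti-MEM, 5 pmol siRNA per complex. Compound was added together with the siRNA complex.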

BXPC-3 [22] = assay: Reduction in NQO1 expression in human BxPC-3 cells at 2 to 6 uM incubated for 16 hrs in presence of protein synthesis inhibitor cycloheximide by western blot analysis; settings: dose 2-6 µM

Protein cereblon/Dynein light chain Tctex-type 1 (Homo sapiens), sequence (P63172 whole entry, looked up, the tested form may be a part): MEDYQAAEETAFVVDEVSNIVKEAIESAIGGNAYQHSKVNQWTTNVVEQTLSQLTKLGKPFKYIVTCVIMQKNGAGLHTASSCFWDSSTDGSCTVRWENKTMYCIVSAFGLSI
Protein cereblon/Dynein light chain Tctex-type 1 (Homo sapiens), sequence (Q96SW2 whole entry, looked up, the tested form may be a part): as the sequence (Q96SW2 whole entry) above
Protein cereblon/Serine/threonine-protein kinase PLK1 (Homo sapiens), sequence (P53350 2-603 limits assumed): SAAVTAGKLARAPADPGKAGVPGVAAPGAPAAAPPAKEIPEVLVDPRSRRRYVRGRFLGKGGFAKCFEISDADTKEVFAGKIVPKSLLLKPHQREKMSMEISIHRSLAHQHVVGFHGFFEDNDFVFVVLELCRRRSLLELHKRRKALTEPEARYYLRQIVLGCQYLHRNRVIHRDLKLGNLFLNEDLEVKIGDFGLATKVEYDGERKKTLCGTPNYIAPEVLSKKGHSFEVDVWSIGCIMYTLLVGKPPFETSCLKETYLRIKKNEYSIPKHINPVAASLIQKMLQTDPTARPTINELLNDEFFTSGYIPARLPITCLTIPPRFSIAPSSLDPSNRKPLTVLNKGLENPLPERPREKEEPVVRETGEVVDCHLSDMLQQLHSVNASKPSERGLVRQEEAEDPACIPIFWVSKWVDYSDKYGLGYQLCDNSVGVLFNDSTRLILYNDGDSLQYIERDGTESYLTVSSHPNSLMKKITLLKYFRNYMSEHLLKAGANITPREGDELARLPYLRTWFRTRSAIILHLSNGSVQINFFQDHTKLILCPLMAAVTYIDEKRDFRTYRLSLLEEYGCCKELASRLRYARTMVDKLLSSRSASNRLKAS
Protein cereblon/Serine/threonine-protein kinase PLK1 (Homo sapiens), sequence (Q96SW2 whole entry partner): as the sequence (Q96SW2 whole entry) above
Protein cereblon/E3 SUMO-protein ligase NSE2 (Homo sapiens), sequence (Q96MF7 whole entry, looked up): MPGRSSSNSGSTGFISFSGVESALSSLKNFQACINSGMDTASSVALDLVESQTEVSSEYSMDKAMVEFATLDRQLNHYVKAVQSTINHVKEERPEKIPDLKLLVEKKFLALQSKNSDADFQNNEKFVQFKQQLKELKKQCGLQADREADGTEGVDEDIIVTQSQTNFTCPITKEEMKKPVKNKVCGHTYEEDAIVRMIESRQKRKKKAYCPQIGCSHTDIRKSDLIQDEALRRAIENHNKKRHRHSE
Protein cereblon/E3 SUMO-protein ligase NSE2 (Homo sapiens), sequence (Q96SW2 whole entry, looked up): as the sequence (Q96SW2 whole entry) above
Protein cereblon/Signal transducer and activator of transcription 3, sequence (P40763 2-770 limits assumed): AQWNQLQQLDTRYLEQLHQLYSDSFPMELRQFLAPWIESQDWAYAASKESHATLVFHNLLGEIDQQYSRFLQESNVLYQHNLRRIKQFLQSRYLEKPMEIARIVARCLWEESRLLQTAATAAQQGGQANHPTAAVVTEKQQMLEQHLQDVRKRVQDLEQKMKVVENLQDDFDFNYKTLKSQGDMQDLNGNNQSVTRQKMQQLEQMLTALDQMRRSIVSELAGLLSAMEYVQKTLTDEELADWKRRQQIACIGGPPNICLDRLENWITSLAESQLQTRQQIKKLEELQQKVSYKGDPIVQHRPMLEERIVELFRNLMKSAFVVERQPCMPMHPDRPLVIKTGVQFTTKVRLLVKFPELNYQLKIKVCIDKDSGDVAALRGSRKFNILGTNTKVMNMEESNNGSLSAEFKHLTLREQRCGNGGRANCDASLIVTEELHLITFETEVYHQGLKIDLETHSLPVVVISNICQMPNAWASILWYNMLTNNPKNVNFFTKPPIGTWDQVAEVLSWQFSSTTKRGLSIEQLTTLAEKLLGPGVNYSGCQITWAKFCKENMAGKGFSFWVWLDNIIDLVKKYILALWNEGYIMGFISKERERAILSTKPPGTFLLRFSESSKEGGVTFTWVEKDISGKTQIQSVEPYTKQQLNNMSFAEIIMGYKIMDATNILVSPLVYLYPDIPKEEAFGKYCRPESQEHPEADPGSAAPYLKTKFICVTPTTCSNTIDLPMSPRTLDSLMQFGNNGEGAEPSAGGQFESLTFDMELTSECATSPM
Protein cereblon/Signal transducer and activator of transcription 3, sequence (Q96SW2 whole entry partner): as the sequence (Q96SW2 whole entry) above

DC50 [1]: 60 nM
IC50 (MIA PaCa-2 [2]): 1000 nM
Activity [3]: Active
Activity [5]: Active
Activity [6]: inactive
log2FC [7]: -1.25
log2FC [8]: -0.97
log2FC [9]: -0.73
log2FC [10]: -0.7
log2FC [11]: -0.66
log2FC [12]: -0.64
log2FC [13]: -0.63
log2FC [14]: -0.63
log2FC [15]: -0.61
log2FC [16]: -0.6
IC50 (BXPC-3 [21]): 1200 nM
SMILES: O=C1CCC(N2C(=O)c3cccc(NCCCCCC4CCN(CCNC(=O)c5cc6c(o5)C(=O)c5ccccc5C6=O)CC4)c3C2=O)C(=O)N1 (configuration not stated)
Activity (MIA PaCa-2 [4]): inactive
log2FC [17]: 1.04
log2FC [18]: 0.83
log2FC [19]: 0.76
log2FC [20]: 0.6
Activity (BXPC-3 [22]): inactive

— ChEMBL document CHEMBL4706672 (J Med Chem, 2021)
